Assay results taken from ChEMBL document CHEMBL1127482 (J Med Chem, 1994).
Where a SMILES comes first, the peptide text is derived from it. Bridges are numbered along the chain shown (N, C = ends).

Legend:
Canis familiaris = organism: Canis familiaris; test: Effect of compound on template bleeding time in dogs; type: functional, Canis lupus familiaris
[1] = biological target: Integrin alpha-IIb/beta-3 (Homo sapiens, UniProt P05106+P08514); test: Binding affinity against integrin alpha 2b-beta 3 in enzyme linked immunosorbent assay (ELISA); type: protein-complex assay
Sequence of Integrin alpha-IIb/beta-3 (P05106 27-788 limits assumed): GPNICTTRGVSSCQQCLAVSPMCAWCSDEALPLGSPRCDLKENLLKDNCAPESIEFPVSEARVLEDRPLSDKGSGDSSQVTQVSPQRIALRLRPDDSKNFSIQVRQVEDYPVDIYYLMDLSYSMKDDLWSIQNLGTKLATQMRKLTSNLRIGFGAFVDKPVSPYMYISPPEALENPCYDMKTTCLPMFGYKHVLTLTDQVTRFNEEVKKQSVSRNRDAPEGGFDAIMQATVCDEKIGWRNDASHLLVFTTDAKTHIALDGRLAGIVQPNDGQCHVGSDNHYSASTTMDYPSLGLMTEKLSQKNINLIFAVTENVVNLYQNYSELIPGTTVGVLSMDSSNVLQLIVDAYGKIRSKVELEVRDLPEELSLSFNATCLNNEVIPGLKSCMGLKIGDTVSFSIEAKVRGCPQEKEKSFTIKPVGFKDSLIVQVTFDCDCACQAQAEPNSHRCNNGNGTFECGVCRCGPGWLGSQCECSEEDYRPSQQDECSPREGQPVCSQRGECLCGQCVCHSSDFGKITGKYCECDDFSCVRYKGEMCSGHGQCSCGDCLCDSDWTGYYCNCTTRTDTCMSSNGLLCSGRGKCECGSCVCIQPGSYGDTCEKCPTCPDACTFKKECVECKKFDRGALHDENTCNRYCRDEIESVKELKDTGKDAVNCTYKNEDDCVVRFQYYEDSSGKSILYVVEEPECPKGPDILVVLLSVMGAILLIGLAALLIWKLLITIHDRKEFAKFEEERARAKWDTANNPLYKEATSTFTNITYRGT
Sequence of Integrin alpha-IIb/beta-3 (P08514 32-887 limits assumed): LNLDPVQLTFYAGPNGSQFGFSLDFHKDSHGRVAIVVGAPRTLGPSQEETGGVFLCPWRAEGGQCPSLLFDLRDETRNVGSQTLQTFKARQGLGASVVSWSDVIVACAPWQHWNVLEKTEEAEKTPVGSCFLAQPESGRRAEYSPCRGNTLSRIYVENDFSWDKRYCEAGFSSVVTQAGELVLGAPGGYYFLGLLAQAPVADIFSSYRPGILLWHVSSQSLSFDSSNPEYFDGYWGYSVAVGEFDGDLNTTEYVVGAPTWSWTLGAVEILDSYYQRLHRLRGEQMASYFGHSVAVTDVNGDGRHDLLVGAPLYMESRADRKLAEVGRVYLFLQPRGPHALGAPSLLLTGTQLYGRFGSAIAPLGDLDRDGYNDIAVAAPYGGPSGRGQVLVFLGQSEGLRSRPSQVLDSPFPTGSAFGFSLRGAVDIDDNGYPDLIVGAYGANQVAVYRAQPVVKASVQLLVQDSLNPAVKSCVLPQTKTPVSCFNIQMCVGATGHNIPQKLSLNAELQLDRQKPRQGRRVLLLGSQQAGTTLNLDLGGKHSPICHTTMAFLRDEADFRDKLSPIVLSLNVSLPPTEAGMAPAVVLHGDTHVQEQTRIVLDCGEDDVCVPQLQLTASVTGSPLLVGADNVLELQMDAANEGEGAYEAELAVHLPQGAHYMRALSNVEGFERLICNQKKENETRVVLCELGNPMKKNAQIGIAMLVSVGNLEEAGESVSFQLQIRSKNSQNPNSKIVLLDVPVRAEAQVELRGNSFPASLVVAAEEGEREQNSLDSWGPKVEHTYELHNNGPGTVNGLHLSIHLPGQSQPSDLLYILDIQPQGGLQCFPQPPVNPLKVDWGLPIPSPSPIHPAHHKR
Sequence of Integrin alpha-IIb/beta-3 (P08514 891-1039 limits assumed): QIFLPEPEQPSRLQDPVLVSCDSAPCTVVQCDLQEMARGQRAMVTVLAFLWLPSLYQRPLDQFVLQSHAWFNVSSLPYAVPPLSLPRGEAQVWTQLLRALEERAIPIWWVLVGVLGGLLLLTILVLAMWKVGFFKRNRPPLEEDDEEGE
Procedure, shortened: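 Purified human platelet αIIbβ3 (from outdated platelets, octyl glucoside extract) in TBS with 20 mM octyl glucoside, 2 mM MgCl2 and 2 mM CaCl2 binds to plate-coated human fibrinogen (10 µg/mL in TBS) with 10-fold serial peptide dilutions for 3 h at room temperature. Bound receptor is detected with rabbit anti-αIIbβ3, then HRP anti-rabbit IgG, with o-phenylenediamine/H2O2 at pH 5.0. IC50 is reported.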

Integrin alpha-5/beta-1 = Integrin alpha-5/beta-1 (Homo sapiens, UniProt P05556+P08648); test: Binding affinity against integrin alpha5-beta1 in enzyme linked immunosorbent assay (ELISA); type: protein-complex assay
Homo sapiens = organism: Homo sapiens; test: Inhibition of 10 uM ADP induced platelet aggregation in human platelet rich citreated plasma (PRP); type: functional
Procedure, shortened: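 Aggregation is read as the increase in light transmission in an aggregometer, with platelets used within 3 h of collection. IC50 comes from regression of dose-response curves for inhibition of maximal aggregation, adjusted against a standard run in each experiment.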

Integrin alpha-V/beta-5 = Integrin alpha-V/beta-5 (Homo sapiens, UniProt P06756+P18084); test: Binding affinity against integrin alpha V-beta5 in enzyme linked immunosorbent assay (ELISA); type: protein-complex assay
Sequence of Integrin alpha-V/beta-5 (P06756 31-889 limits assumed): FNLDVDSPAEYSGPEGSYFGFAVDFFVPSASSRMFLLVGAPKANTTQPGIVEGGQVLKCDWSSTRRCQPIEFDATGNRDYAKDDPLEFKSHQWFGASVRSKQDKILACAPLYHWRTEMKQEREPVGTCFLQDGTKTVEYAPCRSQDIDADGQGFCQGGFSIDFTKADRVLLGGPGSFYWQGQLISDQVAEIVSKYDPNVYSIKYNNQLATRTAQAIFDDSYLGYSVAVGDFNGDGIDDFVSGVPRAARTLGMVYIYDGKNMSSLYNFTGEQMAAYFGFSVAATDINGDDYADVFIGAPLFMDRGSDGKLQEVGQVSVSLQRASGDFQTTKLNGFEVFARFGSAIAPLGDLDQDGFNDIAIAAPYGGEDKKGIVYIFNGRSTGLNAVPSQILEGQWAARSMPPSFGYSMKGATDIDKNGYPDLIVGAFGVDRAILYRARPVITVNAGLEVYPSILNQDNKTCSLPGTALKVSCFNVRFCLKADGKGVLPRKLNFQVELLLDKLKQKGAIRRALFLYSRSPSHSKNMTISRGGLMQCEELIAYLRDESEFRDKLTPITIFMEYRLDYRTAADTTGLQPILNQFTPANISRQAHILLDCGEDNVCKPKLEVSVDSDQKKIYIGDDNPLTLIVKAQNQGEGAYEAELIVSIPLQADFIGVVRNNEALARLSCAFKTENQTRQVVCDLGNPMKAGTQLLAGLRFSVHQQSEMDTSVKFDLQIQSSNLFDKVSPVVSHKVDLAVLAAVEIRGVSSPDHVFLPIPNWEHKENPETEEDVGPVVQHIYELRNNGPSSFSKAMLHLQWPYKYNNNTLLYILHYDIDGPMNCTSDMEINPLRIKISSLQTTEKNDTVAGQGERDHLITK
Sequence of Integrin alpha-V/beta-5 (P06756 891-1048 limits assumed): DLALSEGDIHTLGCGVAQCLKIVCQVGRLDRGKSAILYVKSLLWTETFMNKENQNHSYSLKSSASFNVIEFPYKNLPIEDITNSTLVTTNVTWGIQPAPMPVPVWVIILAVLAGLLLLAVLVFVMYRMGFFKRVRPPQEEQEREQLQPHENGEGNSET
Sequence of Integrin alpha-V/beta-5 (P18084 24-799 limits assumed): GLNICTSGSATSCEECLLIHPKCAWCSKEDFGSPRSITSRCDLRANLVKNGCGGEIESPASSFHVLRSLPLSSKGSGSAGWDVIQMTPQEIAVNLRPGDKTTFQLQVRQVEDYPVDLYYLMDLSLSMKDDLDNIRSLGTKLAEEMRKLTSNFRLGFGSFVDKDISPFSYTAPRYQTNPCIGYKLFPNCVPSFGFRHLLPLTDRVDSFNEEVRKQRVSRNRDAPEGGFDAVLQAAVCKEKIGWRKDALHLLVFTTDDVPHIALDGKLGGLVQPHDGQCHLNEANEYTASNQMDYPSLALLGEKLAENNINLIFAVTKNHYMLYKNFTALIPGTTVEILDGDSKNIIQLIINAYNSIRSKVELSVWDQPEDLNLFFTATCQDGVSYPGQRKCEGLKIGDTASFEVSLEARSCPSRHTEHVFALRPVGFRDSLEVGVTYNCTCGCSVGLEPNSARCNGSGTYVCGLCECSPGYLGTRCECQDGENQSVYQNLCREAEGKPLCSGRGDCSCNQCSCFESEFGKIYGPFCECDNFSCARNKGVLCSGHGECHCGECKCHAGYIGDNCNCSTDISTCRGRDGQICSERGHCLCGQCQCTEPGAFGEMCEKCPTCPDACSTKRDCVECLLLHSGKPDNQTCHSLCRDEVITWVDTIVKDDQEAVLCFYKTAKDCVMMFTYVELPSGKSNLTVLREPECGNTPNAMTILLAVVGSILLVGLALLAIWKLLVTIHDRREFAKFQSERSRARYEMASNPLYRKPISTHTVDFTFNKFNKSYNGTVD
Procedure, shortened: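 It is added to wells coated with human vitronectin in 0.1 M carbonate, pH 9.6, with 10-fold serial peptide dilutions for 3 h at room temperature. Detection uses rabbit anti-VnR, HRP anti-rabbit IgG and o-phenylenediamine/H2O2.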

| SMILES | Bleeding time (Canis familiaris) | other results |
| --- | --- | --- |
| COc1ccc(C[C@@H]2NC(=O)[C@H](CC(=O)O)NC(=O)CNC(=O)[C@H](CCCNC(=N)N)NC(=O)[C@@H]3CCCN3C(=O)[C@H](CC(N)=O)NC(=O)[C@@H](NC(C)=O)CSSC[C@@H](C(N)=O)NC(=O)[C@H](C)NC2=O)cc1 | >30 min | – |
| COc1ccc(C[C@@H]2NC(=O)[C@H](CC(=O)O)NC(=O)CNC(=O)[C@H](CCCN=C(N)N)NC(=O)[C@@H]3CCCN3C(=O)[C@H](CC(N)=O)NC(=O)[C@@H](NC(C)=O)CSSC[C@@H](C(N)=O)NC(=O)[C@H](CCCN=C(N)N)NC2=O)cc1 | 3 min | – |
| CC[C@H](C)[C@@H]1NC(=O)[C@@H](NC(C)=O)CSSC[C@@H](C(N)=O)NC(=O)[C@H](CCCN=C(N)N)NC(=O)[C@H](Cc2ccccc2)NC(=O)[C@H](CC(=O)O)NC(=O)CNC(=O)[C@H](CCCN=C(N)N)NC(=O)[C@@H]2CCCN2C1=O (Ac-CIPRGDFRC-NH2; disulfide 1-9) | – | IC50 [1]: 14 nM; IC50 (Integrin alpha-5/beta-1): 2100 nM; IC50 (Homo sapiens): 450 nM; IC50 (Integrin alpha-V/beta-5): 10000 nM |
| COc1ccc(C[C@@H]2NC(=O)[C@H](CC(=O)O)NC(=O)CNC(=O)[C@H](CCCCN)NC(=O)[C@@H]3CCCN3C(=O)[C@H](CC(N)=O)NC(=O)[C@@H](NC(C)=O)CSSC[C@@H](C(N)=O)NC(=O)[C@H](CCCN=C(N)N)NC2=O)cc1 | 3.5 min | – |
| COc1ccc(C[C@@H]2NC(=O)[C@H](CC(=O)O)NC(=O)CNC(=O)[C@H](CCCNC(=N)N)NC(=O)[C@@H]3CCCN3C(=O)[C@H](CC(N)=O)NC(=O)[C@@H](NC(C)=O)CSSC[C@@H](C(N)=O)NC(=O)[C@H](CCC(=O)O)NC2=O)cc1 | > 30 min | – |
| COc1ccc(C[C@@H]2NC(=O)[C@H](CC(=O)O)NC(=O)CNC(=O)[C@H](CCCNC(=N)N)NC(=O)[C@@H]3CCCN3C(=O)[C@H](CC(N)=O)NC(=O)[C@@H](NC(C)=O)CSSC[C@@H](C(N)=O)NC(=O)[C@H](CC(C)C)NC2=O)cc1 | 21 min | – |
